The results in this text go back to ChEMBL document CHEMBL1145184, “Synthesis, X-ray crystal structure study, and cytostatic and antiviral evaluation of the novel cycloalkyl-N-aryl-hydroxamic acids” (J Med Chem, 2005).

In brackets after ≈: the same amount, converted by molar mass.

For test [1], the system named is Cell line. The test can be described thus: Cytotoxic concentration required to reduce cell growth by 50%. In kind it is functional. Particulars: Homo sapiens. The essentials: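 Growth of HEL cells was measured. CC50 is the concentration that reduces cell growth by 50%, given in µg/mL.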
Test [2] deals with CCRF-CEM. The test can be described thus: Inhibitory concentration of the compound was determined againstCEM cell line. To be noted: Homo sapiens. In kind it is functional, cell-based.
For a further test, the system named is HEp-2. The test can be described thus: Inhibitory concentration of the compound was determined against Hep2 cell line. In kind it is functional, cell-based. To be noted: Homo sapiens.
In another test the test system is MCF7. The test can be described thus: Inhibitory concentration of the compound was determined against MCF-7 cell line. The format is functional, cell-based. To be noted: Homo sapiens.
The subject of test [3] is Cytomegalovirus. The test can be described thus: Effective concentration against Davis strain of CMV virus expressed in HEL cells. The format is functional, organism-based. Particulars: Human betaherpesvirus 5, HEL. Put shortly:
(§1)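 Human embryonic lung (HEL) cell cultures infected with cytomegalovirus at 100 plaque forming units. EC50 is the concentration that cuts plaque formation by 50%, given in µg/mL.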

The subject of test [4] is L1210. The test can be described thus: Inhibitory concentration of the compound was determined against L1210 cell line. In kind it is functional, cell-based. Particulars: Mus musculus.
The test system of a further test is SW-620. The test can be described thus: Inhibitory concentration of the compound was determined against SW6 20 cell line. The format is functional, cell-based. To be noted: Homo sapiens.
A short description of test [5]: Inhibitory concentration of the compound was determined against W138 cell line. In kind it is functional, cell-based, Homo sapiens. The essentials: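 Cytostatic test on human normal fibroblasts, run in the same panel as the malignant tumour lines L1210, Molt4/C8, CEM, SW620, Hep2, MiaPaCa2, MCF7 and HeLa. The value is reported as an IC50.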
The test system of test [6] is Cytomegalovirus. The test can be described thus: Effective concentration against AD-169 strain of CMV virus expressed in HEL cells. In kind it is functional, organism-based. Particulars: Human betaherpesvirus 5, HEL. The essentials:
as §1

Test [7] relates to Cell line. The test can be described thus: Minimum cytotoxic concentration that causes a microscopically detectable alteration of cell morphology. The format is functional. To be noted: Homo sapiens.
Another test concerns MIA PaCa-2. The test can be described thus: Inhibitory concentration of the compound was determined against MiaPaCa2 cell line. In kind it is functional, cell-based. Particulars: Homo sapiens.
Another test has as its system MOLT-4. The test can be described thus: Inhibitory concentration of the compound was determined against Molt 4/C8 cell line. In kind it is functional, cell-based. To be noted: Homo sapiens.
The subject of test [8] is HeLa. The test can be described thus: Inhibitory concentration of the compound was determined against HeLa cell line. Particulars: Homo sapiens. The format is functional, cell-based.
For test [9], the system named is HeLa. The test can be described thus: Inhibitory concentration of the compound was determined againstHeLa cell line. The format is functional, cell-based. Particulars: Homo sapiens.
For test [10], the system named is CCRF-CEM. The test can be described thus: Inhibitory concentration was determined against CEM cell line. Particulars: Homo sapiens. In kind it is functional, cell-based.
In test [11] the test system is CCRF-CEM. The test can be described thus: Inhibitory concentration ofthecompound was determined against CEM cell line. The format is functional, cell-based. Particulars: Homo sapiens.
For test [12], the system named is L1210. The test can be described thus: Inhibitory concentration against L1210 cell line. The format is functional, cell-based. Particulars: Mus musculus.

In the test on Cell line [1], `O=C(CC1CCCCC1)N(O)c1ccccc1` showed a CC50 of over 200 µg/mL. For the same compound, the IC50 in the test on CCRF-CEM [2] is 40 µM; with HEp-2, over 100 µM; in the test with MCF7, over 100 µM; in the test with L1210 [4] it was 27 µM; in the test with SW-620, 20 µM; in [5], 70 µM. Also, the IC50 with MIA PaCa-2 came out at 40 µM; in the test on MOLT-4, 41 µM; with HeLa [8], 30 µM. Besides, the EC50 with Cytomegalovirus [3] and with Cytomegalovirus [6] was 8 µg/mL (≈ 34.3 µM) each time. For the same compound, the MCC in the test with Cell line [7] came to 100 µg/mL.

In the test with Cell line [1], `O=C(N(O)c1ccc(Cl)cc1)C12CC3CC(CC(C3)C1)C2` yielded a CC50 of over 50 µg/mL. Besides, the IC50 is over 500 µM in the test on CCRF-CEM [2]; over 100 µM in the test with HEp-2; over 100 µM in the test with MCF7; 290 µM in the test on L1210 [4]; over 100 µM in the test with SW-620; over 100 µM in [5]. The IC50 is over 100 µM with MIA PaCa-2, at least 500 µM in the test with MOLT-4 and over 100 µM with HeLa [8]. Besides, the EC50 is 7 µg/mL (≈ 22.9 µM) in the test with Cytomegalovirus [3] and 13 µg/mL (≈ 42.5 µM) with Cytomegalovirus [6]. For the same compound, in the test on Cell line [7], the MCC was 100 µg/mL.

In the test with Cell line [1], `O=C(CCC1CCCC1)N(O)c1ccc(Cl)cc1` had a CC50 of 20 µg/mL (≈ 74.7 µM). For the same compound, the IC50 with HEp-2 worked out at 20 µM; in the test on MCF7, 10 µM; in the test on L1210 [4] it was 38 µM; in the test with SW-620, 10 µM; in test [5], 10 µM; with MIA PaCa-2, 7 µM. In addition, the IC50 with MOLT-4 turned out to be 28 µM; in the test with HeLa [9], 30 µM; in the test on CCRF-CEM [10] it was 37 µM. The EC50 was determined as 8 µg/mL (≈ 29.9 µM) in the test on Cytomegalovirus [3] and 10 µg/mL (≈ 37.3 µM) with Cytomegalovirus [6]. Moreover, the MCC with Cell line [7] was found to be 100 µg/mL.

In the test on Cell line [1], `O=C(C1CCCCC1)N(O)c1ccc(Cl)cc1` yielded a CC50 of 28 µg/mL (≈ 110 µM). Also, the IC50 is 40 µM with HEp-2; 80 µM in the test with MCF7; 17 µM in the test with CCRF-CEM [11]; 16 µM in the test on L1210 [4]; 10 µM with SW-620; 100 µM in [5]. Besides, the results for the IC50 in the test on MIA PaCa-2, in the test with MOLT-4 and in the test on HeLa [9] were 20 µM, 19 µM and 30 µM, respectively. Also, the EC50 in the test with Cytomegalovirus [3] was determined as 8.9 µg/mL (≈ 35.1 µM); in the test with Cytomegalovirus [6], 7.3 µg/mL (≈ 28.8 µM). Besides, the MCC with Cell line [7] was at least 20 µg/mL.

`O=C(CC1CCCCC1)N(O)c1ccc(Cl)cc1` gave a CC50 with Cell line [1] of 129 µg/mL (≈ 482 µM). Also, the IC50 in the test with CCRF-CEM [2] was found to be 16 µM; in the test with HEp-2, 9 µM; with MCF7 it was 10 µM; in the test with L1210 [4], 26 µM; in the test with SW-620, 9 µM; in [5] it was 50 µM. In addition, the IC50 was found to be 8 µM with MIA PaCa-2, 33 µM with MOLT-4 and 30 µM in the test with HeLa [9]. The EC50 in the test on Cytomegalovirus [3] is 6.2 µg/mL (≈ 23.2 µM); in the test on Cytomegalovirus [6], 7.3 µg/mL (≈ 27.3 µM). In addition, the MCC in the test with Cell line [7] amounted to 50 µg/mL.

With `O=C(CCC1CCCCC1)N(O)c1ccc(Cl)cc1`, the CC50 in the test with Cell line [1] worked out at 4.7 µg/mL (≈ 16.7 µM). The IC50 turned out to be 36 µM in the test on CCRF-CEM [2]; 30 µM in the test with HEp-2; 20 µM in the test with MCF7; 21 µM in the test on L1210 [4]; 20 µM in the test on SW-620; 30 µM in test [5]. For the same compound, the IC50 with MIA PaCa-2 is 10 µM; in the test with MOLT-4 it was 24 µM; with HeLa [9] it was 30 µM. Further, the values for the EC50 with Cytomegalovirus [3] and in the test on Cytomegalovirus [6] were 0.8 µg/mL (≈ 2.84 µM) and 1.5 µg/mL (≈ 5.32 µM), respectively. In addition, in the test on Cell line [7], the MCC was at least 4 µg/mL.

Compound `O=C(C1CC1)N(O)c1ccc(Cl)cc1` returned a CC50 in the test with Cell line [1] of 37 µg/mL (≈ 175 µM). Also, the IC50 with CCRF-CEM [2] was 25 µM; in the test on HEp-2, over 100 µM; in the test with MCF7, over 100 µM; in the test with SW-620, 60 µM; in test [5], over 100 µM; with MIA PaCa-2, over 100 µM. Further, the IC50 was 24 µM in the test on MOLT-4, over 80 µM with HeLa [9] and 22 µM in the test on L1210 [12]. Also, the EC50 in the test on Cytomegalovirus [3] and in the test with Cytomegalovirus [6] was over 20 µg/mL each time. The MCC with Cell line [7] is 100 µg/mL.

In the test on Cell line [1], `Nc1ccn(C[C@@H](CO)OCP(=O)(O)O)c(=O)n1.O.O` [CIDOFOVIR] gave a CC50 of 24 µg/mL. The EC50 in the test on Cytomegalovirus [3] turned out to be 0.29 µg/mL; in the test on Cytomegalovirus [6], 0.18 µg/mL. The same compound gave an MCC in the test with Cell line [7] of at least 400 µg/mL.

Consider `Nc1nc2c(ncn2COC(CO)CO)c(=O)[nH]1` [GANCICLOVIR], for which the EC50 in the test on Cytomegalovirus [3] and in the test on Cytomegalovirus [6] was 0.37 µg/mL (≈ 1.45 µM) in each case. The same compound returned an MCC with Cell line [7] of at least 400 µg/mL.
